Screens: PubChem, Broad Institute
Only a selection was taken, and hits are over-represented in it overall.
INS-1E rescue: preserves ATP levels in cytokine-treated INS-1E cells | protection from cytokine-induced ATP loss, % at 10 µM | 20,000 tested, 0.1% active | INS-1E cytokine-induced death, ATP luminescence, 48 h; normalised: neutral wells 0, positive control 100;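 active = mean replicate protection from cytokine-induced ATP loss at least 50% and at least 75% of replicates each reaching 50%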
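Test system: INS-1E rat cells | Quantity: 8000 cells per well | Medium: Phenol-red-free RPMI with 5% fetal bovine serum | Reagent: Cytokine cocktail of IFN-γ, TNF-α and IL-1β | Doses: One compound concentration, pin transfer | Timing: 48 h co-treatment, 10 min post-lysis read | Technique: Luminescent ATP assay (CellTiter-Glo)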
A1 apoptosis 2: blocks A1, raising caspase activity | MEF A1-2A-BIM cells, caspase-Glo luminescence, 3 h; percent of clofoctol response, DMSO zero | caspase activation, % (test concentration not listed) | 24,000 tested, under 10 active; in the data active = caspase activation above about 5.9%
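Material: mouse embryonic fibroblasts co-expressing A1 and BIM (A1-2A-BIM), primed for A1 dependence / Quantity: 2500 cells/well / Buffer or medium: RPMI-1640 growth medium with 10% FBS / Doses: 50 nL compound per well, pinned / Schedule: 3 h compound exposure at 37 °C / Signal: Caspase-Glo luminescence (DEVD substrate) / Measure: Caspase-3/7 activation, seen as rise in luminescence signal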
T cruzi intra: intracellular Trypanosoma cruzi inhibition. AID 651903. 22,000 tested, 4.9% active. intracellular Trypanosoma cruzi in host cells, plate reader. activity score (inhibition), % at 5.01 µM; in the data active = activity score above about 55%;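 also: parasites and compound incubated about four days before reading; 0% = median of neutral control wells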
* marks the source's active call; other numbers are inactive results; u = inconclusive; x = not tested or not shown.

SMILES	INS-1E rescue	A1 apoptosis 2	T cruzi intra
C[C@@H]1CCCCO[C@H](CN(C)S(=O)(=O)c2ccc(Cl)cc2)[C@@H](C)CN([C@H](C)CO)C(=O)c2cc(NC(=O)Nc3ccc(C(F)(F)F)cc3)ccc2O1	-53	1	71*
O=C(NO)c1cccc(C(=O)N/N=C/c2ccc(Br)s2)c1	8	-2	-12
C[C@@H]1CN([C@H](C)CO)C(=O)Cc2cc(NS(=O)(=O)c3ccc(Cl)cc3)ccc2O[C@H]1CN(C)Cc1ccccc1	-2	x	73*
COc1ccc(NC(=O)Nc2ccc3c(c2)CC(=O)N([C@@H](C)CO)C[C@@H](C)[C@@H](CN(C)Cc2ccc(C(=O)Nc4ccccc4N)cc2)O3)cc1	-18	1	60*
C[C@@H]1CN([C@@H](C)CO)C(=O)Cc2cc(NC(=O)Nc3ccc(C(F)(F)F)cc3)ccc2O[C@@H]1CN(C)C(=O)Nc1ccccc1	1	x	-20
C[C@@H]1CCCCO[C@H](CN(C)S(=O)(=O)c2ccccc2)[C@@H](C)CN([C@@H](C)CO)C(=O)c2cc(NC(=O)Nc3ccc(C(F)(F)F)cc3)ccc2O1	x	1	x
C[C@@H]1CN([C@@H](C)CO)C(=O)Cc2cc(NC(=O)Nc3ccccc3)ccc2O[C@@H]1CN(C)Cc1ccc(C(F)(F)F)cc1	-4	1	u
C[C@@H]1CCCCO[C@@H](CN(C)Cc2ccc3c(c2)OCO3)[C@@H](C)CN([C@H](C)CO)C(=O)c2cc(NC(=O)Nc3ccc4c(c3)OCO4)ccc2O1	-18	x	71*
C[C@H]1CN([C@@H](C)CO)C(=O)Cc2cc(NC(=O)Nc3ccc(F)cc3)ccc2O[C@H]1CN(C)Cc1ccccc1	-10	1	25
Cc1ccc(S(=O)(=O)N(C)C[C@@H]2Oc3ccc(NC(=O)c4ccncc4)cc3C(=O)N([C@H](C)CO)C[C@@H]2C)cc1	-1	x	63*
C[C@H]1CN([C@@H](C)CO)C(=O)Cc2cc(NC(=O)Nc3ccc(F)cc3)ccc2O[C@@H]1CN(C)Cc1ccc(Oc2ccccc2)cc1	-25	x	70*
C[C@@H]1CN([C@H](C)CO)C(=O)Cc2cc(NC(=O)Nc3ccc(F)cc3)ccc2O[C@H]1CN(C)CC1CCCCC1	-40	x	60*
C[C@@H]1CN([C@@H](C)CO)C(=O)Cc2cc(NC(=O)Nc3ccc(C(F)(F)F)cc3)ccc2O[C@@H]1CN(C)Cc1ccccc1	-33	x	58*
C[C@H]1CN([C@@H](C)CO)C(=O)c2cccc(NC(=O)C3CC3)c2O[C@@H]1CN(C)Cc1ccc(Oc2ccccc2)cc1	-27	x	68*
C[C@@H]1CN([C@H](C)CO)C(=O)c2cccc(NC(=O)CCCCCC(=O)Nc3ccccc3N)c2O[C@@H]1CN(C)Cc1ccc(-c2ccccc2)cc1	7	0	u
C[C@@H]1CCCCO[C@H](CN(C)C(=O)CCCN(C)C)[C@@H](C)CN([C@@H](C)CO)C(=O)c2cc(NC(=O)CCCN(C)C)ccc2O1	x	-1	x
Cc1ccc(S(=O)(=O)Nc2ccc3c(c2)CC(=O)N([C@@H](C)CO)C[C@@H](C)[C@@H](CN(C)Cc2ccc(Oc4ccccc4)cc2)O3)cc1	-19	x	70*
C[C@H](CO)N1C[C@H](C)[C@H](CN(C)Cc2ccc(C(=O)Nc3ccccc3N)cc2)Oc2ccc(NC(=O)Nc3ccc(C(F)(F)F)cc3)cc2CC1=O	-21	x	82*
C[C@@H]1CN([C@H](C)CO)C(=O)c2cccc(NC(=O)c3nc4ccccc4s3)c2O[C@H]1CN(C)Cc1ccc2c(c1)OCO2	-27	-2	48
COc1ccc(NC(=O)Nc2ccc3c(c2)C(=O)N([C@H](C)CO)C[C@H](C)[C@@H](CN(C)Cc2ccc(Cl)c(Cl)c2)OCCCC[C@@H](C)O3)cc1	-45	1	59*
COc1ccc(NC(=O)Nc2ccc3c(c2)CC(=O)N([C@@H](C)CO)C[C@H](C)[C@@H](CN(C)C(=O)Nc2ccc4c(c2)OCO4)O3)cc1	8	x	8
C[C@@H]1CN([C@@H](C)CO)C(=O)c2cccc(NC(=O)c3ccncc3)c2O[C@@H]1CN(C)Cc1ccc(-c2ccccc2)cc1	-22	x	58*
COc1ccc(S(=O)(=O)N(C)C[C@H]2OCCCC[C@H](C)Oc3ccc(N(C)C)cc3C(=O)N([C@@H](C)CO)C[C@@H]2C)cc1	x	0	x
C[C@@H]1CN([C@H](C)CO)C(=O)Cc2cc(NC(=O)Nc3ccc(C(F)(F)F)cc3)ccc2O[C@H]1CN(C)Cc1ccc(Cl)c(Cl)c1	4	x	11
C[C@H](CO)N1C[C@H](C)[C@@H](CN(C)Cc2ccc(Oc3ccccc3)cc2)Oc2ccc(NC(=O)Nc3ccc(F)cc3)cc2CC1=O	x	0	x
SMILES	INS-1E rescue	A1 apoptosis 2	T cruzi intra
C[C@H]1CN([C@@H](C)CO)C(=O)c2cccc(NC(=O)Nc3ccc(C(F)(F)F)cc3)c2O[C@@H]1CN(C)C	-12	0	38
COc1ccc(S(=O)(=O)N(C)C[C@@H]2Oc3ccc(NS(=O)(=O)c4ccccc4)cc3C(=O)N([C@@H](C)CO)C[C@H]2C)cc1	-9	-1	10
C[C@H](CO)N1C[C@H](C)[C@H](CN(C)Cc2ccc(Cl)c(Cl)c2)Oc2ccc(NS(=O)(=O)c3ccccc3)cc2CC1=O	-5	0	38
C[C@H]1CN([C@@H](C)CO)C(=O)Cc2cc(N(C)C)ccc2O[C@@H]1CN(C)Cc1ccc(Oc2ccccc2)cc1	-1	0	67*
C[C@H]1CN([C@@H](C)CO)C(=O)Cc2cc(NS(=O)(=O)c3ccc(Cl)cc3)ccc2O[C@H]1CN(C)S(=O)(=O)c1ccc(Cl)cc1	-4	-1	-1
COc1ccc(NC(=O)Nc2ccc3c(c2)C(=O)N([C@@H](C)CO)C[C@@H](C)[C@@H](CN(C)Cc2ccc(C(F)(F)F)cc2)OCCCC[C@H](C)O3)cc1	x	-1	x
C[C@H](CO)N1C[C@H](C)[C@H](CN(C)Cc2ccc(C(=O)Nc3ccccc3N)cc2)Oc2ccc(NC(=O)CCC(F)(F)F)cc2CC1=O	29	0	53
C[C@H]1CN([C@@H](C)CO)C(=O)c2cccc(NC(=O)Nc3cccc4ccccc34)c2O[C@@H]1CN(C)C(=O)Nc1ccc(F)cc1	-5	1	22
Cc1noc(C)c1NC(=O)N(C)C[C@H]1Oc2ccc(NS(=O)(=O)c3ccc(Cl)cc3)cc2C(=O)N([C@@H](C)CO)C[C@H]1C	1	x	-9
COc1ccc(S(=O)(=O)N(C)C[C@@H]2Oc3c(NC(=O)Nc4ccc(C(F)(F)F)cc4)cccc3C(=O)N([C@@H](C)CO)C[C@H]2C)cc1	-7	-2	2
C[C@@H]1CN([C@@H](C)CO)C(=O)c2cccc(NC(=O)C3CC3)c2O[C@H]1CN(C)Cc1ccc(C(=O)Nc2ccccc2N)cc1	-10	0	38
C[C@H]1CN([C@@H](C)CO)C(=O)Cc2cc(NS(=O)(=O)c3ccc(F)cc3)ccc2O[C@@H]1CN(C)Cc1ccc(Cl)c(Cl)c1	-24	x	u
C[C@H]1CN([C@@H](C)CO)C(=O)Cc2cc(NC(=O)c3ccncc3)ccc2O[C@H]1CN(C)Cc1ccc(C(=O)Nc2ccccc2N)cc1	1	x	34
C[C@@H]1CN([C@H](C)CO)C(=O)c2cccc(NC(=O)Nc3ccccc3)c2O[C@H]1CN(C)C(=O)Nc1ccc(C(F)(F)F)cc1	3	0	0
CC(C)NC(=O)Nc1ccc2c(c1)C(=O)N([C@H](C)CO)C[C@H](C)[C@@H](CN(C)Cc1ccccc1)O2	x	1	5
